Source: ChEMBL document CHEMBL3588808, “Koumine, Humantenine, and Yohimbane Alkaloids from Gelsemium elegans” (J Nat Prod, 2015)
One block for each molecule: values may come before it.

Experiments:
A549 = assay: Cytotoxicity against human A549 cells by MTT assay; assay type: functional, cell-based
RAW264.7 = assay: Inhibition of nitric oxide production in LPS-activated mouse RAW264.7 cells; assay type: functional, cell-based
Procedure, shortened: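 LPS-activated RAW264.7 macrophages; compounds dissolved in DMSO and diluted in medium to a range of concentrations, top concentration 25 μM; NO production read as absorbance at 570 nm on a plate reader.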

[1] = Cytotoxicity against human BEAS2B cells by MTT assay; assay type: cell-based, BEAS-2B
MCF7 = assay: Cytotoxicity against human MCF7 cells by MTT assay; assay type: functional, cell-based
HL-60 = assay: Cytotoxicity against human HL60 cells by MTT assay; assay type: functional, cell-based
SMMC-7721 = assay: Cytotoxicity against human SMMC7721 cells by MTT assay; assay type: functional, cell-based
SW480 = assay: Cytotoxicity against human SW480 cells by MTT assay; assay type: functional, cell-based
[2] = Homo sapiens, A549, read-out: IC50
[3] = Mus musculus, RAW264.7, read-out: IC50
[4] = Homo sapiens, BEAS-2B, read-out: IC50
[5] = Homo sapiens, MCF7, read-out: IC50
[6] = Homo sapiens, HL-60, read-out: IC50
[7] = Homo sapiens, SMMC-7721, read-out: IC50
[8] = Homo sapiens, SW480, read-out: IC50

IC50 (RAW264.7; [3]): > 25 µM
SMILES: COc1ccc2c(c1)N(OC)C(=O)[C@@]21C[C@@H]2NC=C(C=O)[C@@H]3C[C@H]1OC[C@H]23
IC50 (A549; [2]): 9.3 µM
IC50 [1, 4]: > 10 µM
IC50 (MCF7; [5]): > 10 µM
IC50 (HL-60; [6]): 8.5 µM
IC50 (SMMC-7721; [7]): 7.3 µM
IC50 (SW480; [8]): > 10 µM

IC50 (RAW264.7; [3]): > 25 µM
SMILES: CC[C@@]1(O)CN[C@H]2C[C@@]3(C(=O)N(OC)c4ccccc43)[C@@H]3OC[C@H]2[C@H]1[C@@H]3O

IC50 (RAW264.7; [3]): > 25 µM
SMILES: COc1ccc2c(c1)N(OC)C(=O)[C@@]21C[C@@H]2NC[C@](O)(C(C)O)[C@@H]3C[C@H]1OC[C@H]23 (some centres not stated)

IC50 (RAW264.7; raw264.7): ND(Insoluble)
SMILES: [O-][n+]1c2c3cc4c(cn3ccc-2c2ccccc21)CCCC4
IC50 (A549; a549): ND(Insoluble)
IC50 ([1]; beas-2b): ND(Insoluble)
IC50 (MCF7; mcf7): ND(Insoluble)
IC50 (HL-60; hl-60): ND(Insoluble)
IC50 (SMMC-7721; smmc-7721): ND(Insoluble)
IC50 (SW480; sw480): ND(Insoluble)

IC50 (RAW264.7; [3]): > 25 µM
SMILES: CCOC(=O)CCc1cc2c3[n-]c4ccccc4c3cc[n+]2cc1C(=O)O

IC50 (RAW264.7; [3]): > 25 µM
SMILES: C=C[C@]12[C@@H]3C[C@@H]4OC[C@@H]3[C@@H](C[C@]13C4=Nc1ccccc13)N(C)[C@H]2O

IC50 (RAW264.7; [3]): > 25 µM
SMILES: C=C[C@@]12C=N[C@H]3C[C@]14C(=Nc1ccccc14)[C@H]1C[C@@H]2[C@@H]3CO1
IC50 (A549; [2]): 4.9 µM
IC50 [1, 4]: 8.6 µM
IC50 (MCF7; [5]): 9.3 µM
IC50 (HL-60; [6]): 4.6 µM
IC50 (SMMC-7721; [7]): 5.3 µM
IC50 (SW480; [8]): 7.3 µM

IC50 (RAW264.7; [3]): > 25 µM
SMILES: C=C[C@]12[C@@H]3C[C@@H]4OC[C@@H]3[C@@H](C[C@]13C4=Nc1ccccc13)N(C)[C@@H]2O

IC50 (RAW264.7; [3]): > 25 µM
SMILES: C[C@H](O)[C@@]12C[N+](C)([O-])[C@@H]3C[C@]14C(=Nc1ccccc14)[C@H]1C[C@@H]2[C@@H]3CO1 (some centres not stated)
